Assay results from ChEMBL document CHEMBL3860034, “Development of Potent and Selective S. aureus Sortase A Inhibitors Based on Peptide Macrocycles” (ACS Med Chem Lett, 2016).
*1 amine or outer side, *2 acyl side, *3 side chain or, on linkers, in order; H or OH if unused. Where a SMILES comes first, the peptide text is derived from it. Bridges are numbered along the chain shown (N, C = ends). TBMB = c1c(C[*:1])cc(C[*:3])cc1C[*:2]

biological target: T1, Sortase A (Staphylococcus aureus, UniProt Q9S446); experiment: Inhibition of Staphylococcus aureus His6-biotinylated SrtA expressed in Escherichia coli XL1-blue using Dabcyl-LPETG-Edans as substrate assessed as residual activity by fluorescence assay
T1 sequence (Q9S446 whole entry): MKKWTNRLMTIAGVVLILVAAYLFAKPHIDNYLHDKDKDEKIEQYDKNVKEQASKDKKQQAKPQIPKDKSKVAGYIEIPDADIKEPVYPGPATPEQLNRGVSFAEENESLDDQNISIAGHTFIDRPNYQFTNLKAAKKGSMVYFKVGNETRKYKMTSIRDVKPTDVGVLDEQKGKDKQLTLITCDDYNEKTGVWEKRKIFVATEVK
Method in brief: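 (His)6-SrtA26−206 from E. coli XL1-blue, purified by Ni affinity and gel filtration. Enzyme at 2.5 μM incubated with varied peptide concentrations (up to 300 μM). Residual activity measured with 20 μM Dabcyl-LPETG-Edans and 200 μM triglycine in 50 mM Tris-Cl pH 7.4, 150 mM NaCl, 5 mM CaCl2, 0.1% BSA, 37 °C. Fluorescence read at ex 350/em 480 nm. Ki from Supporting Information equations; at least three measurements.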

| Structure (SMILES) | Ki [µM] |
| --- | --- |
| CC[C@H](C)[C@@H]1NC(=O)[C@H](CO)NC(=O)[C@@H](NC(=O)[C@H](C)N)CSCc2cc3cc(c2)CSC[C@H](NC(=O)[C@@H]2CCCN2C(=O)[C@@H]2CCCN2C(=O)[C@H](CC(C)C)NC1=O)C(=O)N[C@@H](CC(N)=O)C(=O)N1CCC[C@H]1C(=O)N1CCC[C@H]1C(=O)N[C@@H](CCC(N)=O)C(=O)N[C@H](C(=O)NCC(N)=O)CSC3 | 11.1 |
| CC(C)C[C@@H]1NC(=O)[C@H](CCC(N)=O)NC(=O)[C@H](CCCNC(=N)N)NC(=O)[C@H](NC(=O)[C@H](C)N)CSCc2cc3cc(c2)CSC[C@H](C(=O)NCC(N)=O)NC(=O)[C@H](C(C)C)NC(=O)[C@H](Cc2ccc(O)cc2)NC(=O)[C@H](CCC(=O)O)NC(=O)[C@H](C)NC(=O)[C@H](CSC3)NC(=O)[C@@H]2CCCN2C(=O)[C@@H]2CCCN2C1=O | 45.5 |
| CC[C@H](C)[C@@H]1NC(=O)[C@H](CO)NC(=O)[C@@H](NC(=O)[C@H](C)N)CSCc2cc3cc(c2)CSC[C@H](NC(=O)[C@@H]2CCCN2C(=O)[C@@H]2CCCN2C(=O)[C@H](CC(C)C)NC1=O)C(=O)N[C@H](CC(N)=O)C(=O)N1CCC[C@H]1C(=O)N1CCC[C@H]1C(=O)N[C@@H](CCC(N)=O)C(=O)N[C@H](C(=O)NCC(N)=O)CSC3 | 11.1 |
| CC[C@H](C)[C@@H]1NC(=O)[C@H](C)NC(=O)[C@@H](NC(=O)[C@H](C)N)CSCc2cc3cc(c2)CSC[C@H](NC(=O)[C@@H]2CCCN2C(=O)[C@@H]2CCCN2C(=O)[C@H](CC(C)C)NC1=O)C(=O)N[C@@H](CCC(N)=O)C(=O)N1CCC[C@H]1C(=O)N[C@@H](CCCNC(=N)N)C(=O)N[C@H](C(=O)NCC(N)=O)CSC3 | 21.5 |
| CC[C@H](C)[C@@H]1NC(=O)[C@H](C)NC(=O)[C@@H](NC(=O)[C@H](C)N)CSCc2cc3cc(c2)CSC[C@H](C(=O)NCC(N)=O)NC(=O)[C@H](CCCNC(=N)N)NC(=O)[C@@H]2CCCN2C(=O)[C@H](CCC(N)=O)NC(=O)[C@H](CSC3)NC(=O)[C@@H]2CCCN2C(=O)[C@@H]2CCCN2C(=O)[C@H](CC(C)C)NC1=O | 21.5 |
| CC(C)C[C@@H]1NC(=O)[C@H](CCC(N)=O)NC(=O)[C@H](CCCNC(=N)N)NC(=O)[C@@H](NC(=O)[C@H](C)N)CSCc2cc3cc(c2)CSC[C@H](NC(=O)[C@@H]2CCCN2C(=O)[C@@H]2CCCN2C1=O)C(=O)N[C@@H](C)C(=O)N[C@@H](CCC(=O)O)C(=O)N[C@@H](Cc1ccc(O)cc1)C(=O)N[C@@H](C(C)C)C(=O)N[C@H](C(=O)NCC(N)=O)CSC3 | 45.5 |
| CC(C)C[C@@H]1NC(=O)[C@@H](NC(=O)[C@H](C)N)CSCc2cc3cc(c2)CSC[C@H](NC(=O)[C@@H]2CCCN2C(=O)[C@@H]2CCCN2C(=O)[C@H](CC(C)C)NC(=O)[C@H](CCC(N)=O)NC1=O)C(=O)N[C@@H](CO)C(=O)N[C@@H](CO)C(=O)N1CCC[C@H]1C(=O)N[C@H](C(=O)NCC(N)=O)CSC3 (H-ACLQLPPCSSPCG-NH2; linker 2-8-12 via TBMB) | 11.6 |
| CC[C@H](C)[C@@H]1NC(=O)[C@H](CO)NC(=O)[C@H](CO)NC(=O)[C@@H]2CSCc3cc(cc(c3)CSC[C@@H](C(=O)NCC(N)=O)NC(=O)[C@@H]3CCCN3C(=O)[C@@H]3CCCN3C(=O)[C@H](CC(C)C)NC1=O)CSC[C@H](NC(=O)[C@H](C)N)C(=O)N[C@@H](CCSC)C(=O)N[C@@H](Cc1ccc(O)cc1)C(=O)N[C@@H](CCC(N)=O)C(=O)N[C@@H](C)C(=O)N[C@@H](C)C(=O)N[C@@H](CC(C)C)C(=O)N2 (H-ACMYQAALCSSILPPCG-NH2; linker 2-9-16 via TBMB) | 9.4 |
| CC(C)C[C@@H]1NC(=O)[C@@H]2CCCN2C(=O)[C@@H](NC(=O)[C@H](C)N)CSCc2cc3cc(c2)CSC[C@H](NC(=O)[C@@H]2CCCN2C(=O)[C@@H]2CCCN2C(=O)[C@H](CC(C)C)NC1=O)C(=O)N[C@@H](C)C(=O)N[C@@H](CC(=O)O)C(=O)N[C@@H](CC(=O)O)C(=O)N[C@H](C(=O)NCC(N)=O)CSC3 (H-ACPLLPPCADDCG-NH2; linker 2-8-12 via TBMB) | 3 |
